Measured values from ChEMBL document CHEMBL1125745, “Unsaturated and carbocyclic nucleoside analogues: synthesis, antitumor, and antiviral activity” (J Med Chem, 1991).

Key:
L1210 [1] = experiment: Inhibitory activity against murine leukemia L1210 cells; format: functional, cell-based; settings: Mus musculus
MC-38 [2] = experiment: Cytotoxicity was evaluated against C38 solid tumor of mouse at 500 ug/disk.; format: functional; set-up: unit not given beside the values
Outline: (§1)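 Disk zone assay: analogue dilutions on 6.5 mm paper disks were placed on dishes with a 0.8% agar bottom layer and a 0.44% soft-agar top layer of tumor cells (≤1 × 10^5/plate) in Fishers-CMRL-1066 with 12% horse serum. Plates were incubated 6-10 days and the inhibition zone was measured by microscope; 200 zone units = 6 mm.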

L1210 [3] = experiment: Cytotoxicity was evaluated against L1210 leukemia cell line at 500 ug/disk.; format: functional, Mus musculus; outline: as §1
L1210 [4] = experiment: Compound were evaluated for inhibition of macromolecular synthesis in murine leukemia L1210 cells at 4 hour against Protein; format: functional, Mus musculus; set-up: scale not given: the % may be the effect or the level left
L1210 [5] = experiment: Compound were evaluated for inhibition of macromolecular synthesis in murine leukemia L1210 cells at 1 hour against Protein; format: functional, Mus musculus; set-up: scale not given: the % may be the effect or the level left
L1210 [6] = experiment: Compound were evaluated for inhibition of macromolecular synthesis in murine leukemia L1210 cells at 4 hour against DNA.; format: functional, Mus musculus; set-up: scale not given: the % may be the effect or the level left
[7] = Cytotoxicity was evaluated against low malignancy line at 500 ug/disk.; format: functional; outline: as §1
L1210 [8] = experiment: Compound were evaluated for inhibition of macromolecular synthesis in murine leukemia L1210 cells at 1 hour against RNA.; format: functional, Mus musculus; set-up: scale not given: the % may be the effect or the level left
L1210 [9] = experiment: Compound were evaluated for inhibition of macromolecular synthesis in murine leukemia L1210 cells at 1 hour against DNA.; format: functional, Mus musculus; set-up: scale not given: the % may be the effect or the level left
L1210 [10] = experiment: Compound were evaluated for inhibition of macromolecular synthesis in murine leukemia L1210 cells at 4 hour against RNA.; format: functional, Mus musculus; set-up: scale not given: the % may be the effect or the level left
Homo sapiens [11] = organism: Homo sapiens; experiment: Cytotoxicity was evaluated against H125 human solid tumor at 500 ug/disk.; format: functional; outline: as §1
PO3 [12] = experiment: Cytotoxicity was evaluated against PO3 cell line at 1000 ug/disk.
Homo sapiens [13] = organism: Homo sapiens; experiment: Cytotoxicity was evaluated against C116 human solid tumor at 500 ug/disk.; format: functional; outline: as §1
Mus musculus [14] = organism: Mus musculus; experiment: Concentration that reduces Rauscher murine leukemia virus titer by 50%; format: functional, organism-based
Outline: (§2)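 SC-1 cells (1 × 10^4/well) were pretreated with polybrene, infected 2 h at 37 °C with F-MuLV or R-MuLV in EMEM-5 with 8 µg/mL polybrene, washed, and refed with analogue for 72 h. They were then UV-irradiated and overlaid with XC cells (2 × 10^5) for 48 h, fixed and stained with crystal violet. Multinucleated cells were counted and EC50 was taken by linear regression versus untreated cultures.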

Mus musculus [15] = organism: Mus musculus; experiment: Cytotoxicity was evaluated; format: functional
Outline: (§3)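 SC-1 cells (1 × 10^4 cells/mL) were seeded, incubated overnight at 37 °C, refed with EMEM-10 and given diluted analogue in triplicate for 72 h at 37 °C. Cells were trypsinized and counted in a Coulter counter. The mean of three wells gave percent of control count, and IC50 was calculated by linear regression.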

[16] = Selectivity index which is the ratio of IC50 to EC50 of R-MuLV.; format: functional
Mus musculus [17] = organism: Mus musculus; experiment: Concentration that reduces Friend murine leukemia virus titer by 50%; format: functional, organism-based; outline: as §2
[18] = Selectivity index is the ratio of IC50 to EC50 of F-MuLV.; format: functional
PO3 [19] = experiment: Cytotoxicity was evaluated against PO3 cell line at 1000 ug/disk.; format: functional, Mus musculus; outline: as §1
L1210 [20] = experiment: Cytotoxicity was evaluated against L1210 leukemia cell line at 1000 ug/disk.; format: functional, Mus musculus; outline: as §1
MC-38 [21] = experiment: Cytotoxicity was evaluated against C38 solid tumor of mouse at 1.5 ug/disk.; format: functional; outline: as §1
Homo sapiens [22] = organism: Homo sapiens; experiment: Cytotoxicity was evaluated against PO1 human solid tumor at 1.5 ug/disk.; format: functional; outline: as §1
[23] = Cytotoxicity was evaluated against low malignancy line at 1.5 ug/disk.; format: functional; outline: as §1
Homo sapiens [24] = organism: Homo sapiens; experiment: Cytotoxicity was evaluated against C116 human solid tumor at 1.5 ug/disk.; format: functional; outline: as §1
Homo sapiens [25] = organism: Homo sapiens; experiment: Cytotoxicity was evaluated against H125 human solid tumor at 1.5 ug/disk.; format: functional; outline: as §1
PO3 [26] = experiment: Cytotoxicity was evaluated against PO3 cell line at 1.5 ug/disk.; format: functional, Mus musculus; outline: as §1
[27] = Cytotoxicity was evaluated against CO9 solid tumor of mouse at 1.5 ug/disk.; format: functional; outline: as §1
Mus musculus [28] = organism: Mus musculus; experiment: Cytotoxicity was evaluated and represented as IC50.; format: functional; outline: as §3
[29] = Cytotoxicity was evaluated against low malignancy line at 1000 ug/disk.; format: functional; outline: as §1
[30] = Inhibition of incorporation of labeled precursor into macromolecules of noninfected SC-1 cells with the compound at a concentration 100 uM determined against thymidine; format: functional
Outline: (§4)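 Noninfected SC-1 cells were incubated with analogue as in the cytotoxicity setup, and [3H]thymidine, [3H]uridine or [3H]leucine was added. After 4 h, wells were washed with ice-cold PBS and cells were lysed in 1% SDS, 0.01 M EDTA, 0.01 M Tris pH 7.7. Lysates were dried on glass-fiber filters, and label is expressed as percent of incorporation in untreated cells.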

[31] = Inhibition of incorporation of labeled precursor into macromolecules of noninfected SC-1 cells with the compound at a concentration 300 uM determined against leucine.; format: functional
Outline: (§5)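 SC-1 cells seeded in 24-well trays at 1 × 10^4 cells/mL, incubated overnight at 37 °C, then exposed to analogue for 72 h at 37 °C. Labeled thymidine (2.5 µCi), [3H-5,6]uridine or [3H-4,5]leucine was added. After 4 h, cells were washed with cold PBS, lysed in 1% SDS/0.01 M EDTA/0.01 M Tris pH 7.7, and lysates were dried on GF/B filters. Result given as % of untreated incorporation.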

[32] = Inhibition of incorporation of labeled precursor into macromolecules of noninfected SC-1 cells with the compound at a concentration 100 uM determined against leucine.; format: functional; outline: as §4
[33] = Inhibition of incorporation of labeled precursor into macromolecules of noninfected SC-1 cells with the compound at a concentration 300 uM determined against thymidine; format: functional; outline: as §5
[34] = Inhibition of incorporation of labeled precursor into macromolecules of noninfected SC-1 cells with the compound at a concentration 300 uM determined against uridine.; format: functional; outline: as §5
[35] = Inhibition of incorporation of labeled precursor into macromolecules of noninfected SC-1 cells with the compound at a concentration 100 uM determined against uridine.; format: functional; outline: as §4

## Nc1ncnc2c1ncn2C/C=C\CCl
L1210 [1]
  IC50: 22 µM
MC-38 [2]
  Cytotoxicity: 280
L1210 [3]
  Cytotoxicity: 220
L1210 [4]
  Control: 60%
L1210 [5]
  Control: 99%
L1210 [6]
  Control: 68%
[7]
  Cytotoxicity: 200
L1210 [8]
  Control: 98%
L1210 [9]
  Control: 80%
L1210 [10]
  Control: 73%

## Nc1ccn(C/C=C\CO)c(=O)n1
L1210 [1]
  IC50: > 1000 µM

## NC1=NC(Cl)c2c(ncn2C/C=C/CCl)N1 (configuration not stated)
L1210 [1]
  IC50: 39 µM
MC-38 [2]
  Cytotoxicity: 700
L1210 [3]
  Cytotoxicity: 800
[7]
  Cytotoxicity: 600

## Nc1nc(O)c2ncn(C/C=C/CO)c2n1
L1210 [1]
  IC50: 200 µM

## Nc1ccn(C/C=C/CO)c(=O)n1
L1210 [1]
  IC50: > 550 µM

## Nc1ncnc2c1ncn2C=C=CCCl
Homo sapiens [11]
  Cytotoxicity: 300
L1210 [1]
  IC50: 45 µM
MC-38 [2]
  Cytotoxicity: 400
L1210 [3]
  Cytotoxicity: 280
[7]
  Cytotoxicity: 280
PO3 [12]
  Cytotoxicity: 300
Homo sapiens [13]
  Cytotoxicity: 300

## NC(=O)c1ncn([C@@H]2O[C@H](CO)[C@@H](O)[C@H]2O)n1 [RIBAVIRIN]
Mus musculus [14]
  EC50: 32.1 µM
Mus musculus [15]
  IC50: 52 µM
[16]
  SI: 1.6
Mus musculus [17]
  EC50: 8.3 µM
[18]
  SI: 6.3

## Nc1nc(O)c2ncn(CC#CCO)c2n1
PO3 [19]
  Cytotoxicity: 210
L1210 [1]
  IC50: 210 µM
L1210 [20]
  Cytotoxicity: 220

## Nc1ncnc2c1ncn2[C@@H]1C=C(CO)[C@@H](O)[C@H]1O [NEOPLANOCIN A]
MC-38 [21]
  Cytotoxicity: 0
Homo sapiens [22]
  Cytotoxicity: 0
[23]
  Cytotoxicity: 100
Homo sapiens [24]
  Cytotoxicity: 340
Homo sapiens [25]
  Cytotoxicity: 400
PO3 [26]
  Cytotoxicity: 80
[27]
  Cytotoxicity: 40

## Nc1nc(O)c2ncn(C3C=CCO3)c2n1 (configuration not stated)
L1210 [1]
  IC50: > 350 µM

## O=C(O)P(=O)(O)O [FOSCARNET]
Mus musculus [14]
  EC50: 42.8 µM
Mus musculus [28]
  IC50: 1000 µM
[16]
  SI: 23.4
Mus musculus [17]
  EC50: 110 µM
[18]
  SI: 9.1

## Nc1nc(O)c2ncn(C=C=CCO)c2n1
L1210 [1]
  IC50: > 350 µM

## Cc1cn(C=C=CCO)c(=O)nc1N
L1210 [1]
  IC50: 620 µM
MC-38 [2]
  Cytotoxicity: 520
[29]
  Cytotoxicity: 550
L1210 [20]
  Cytotoxicity: 500
Homo sapiens [13]
  Cytotoxicity: 500

## Cc1cn(CC#CCCl)c(=O)[nH]c1=O
L1210 [1]
  IC50: 140 µM
MC-38 [2]
  Cytotoxicity: 630
L1210 [3]
  Cytotoxicity: 520
[7]
  Cytotoxicity: 610

## Nc1ncnc2c1ncn2CC#CCCl
Homo sapiens [11]
  Cytotoxicity: 900
L1210 [1]
  IC50: 90 µM
MC-38 [2]
  Cytotoxicity: 950
L1210 [3]
  Cytotoxicity: 930
[7]
  Cytotoxicity: 950
PO3 [12]
  Cytotoxicity: 520

## Nc1ccn(C=C=CCO)c(=O)n1
[30]
  Precursor inhibition: 89%
[31]
  Precursor inhibition: 75%
L1210 [1]
  IC50: 560 µM
Mus musculus [14]
  EC50: 11.5 µM
[32]
  Precursor inhibition: 91%
Mus musculus [15]
  IC50: 489 µM
[33]
  Precursor inhibition: 67%
[16]
  SI: 42.5
[34]
  Precursor inhibition: 51%
Mus musculus [17]
  EC50: 8.1 µM
[35]
  Precursor inhibition: 75%
[18]
  SI: 60.4

## Nc1ccn([C@@H]2O[C@H](CO)[C@@H](O)[C@@H]2O)c(=O)n1 [CYTARABINE]
L1210 [1]
  IC50: 0.08 µM

## Cc1cn(C=C=CCO)c(=O)[nH]c1=O
L1210 [1]
  IC50: 100 µM

## Cc1cn(CC#CCO)c(=O)[nH]c1=O
L1210 [1]
  IC50: > 500 µM

## Nc1ccn(CC#CCO)c(=O)n1
L1210 [1]
  IC50: > 550 µM
